The list is not random: actives were taken first. Their share in the collection is about 12%.
MT stabilize HCS – microtubule stabilization, imaging screen; HeLa tubulin immunostaining HCS, 24 h; share of cells brighter than vehicle mean+2SD; % tubulin-high responders, % at 10 µM; 200,000 compounds, 0.83% hits; AID 2205;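 active = plate Z-score above 3 for both tubulin-high and condensed-nucleus cell shares, with cell loss under 80%, at 10 µM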;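 note: anti alpha tubulin signal scored within the nucleus-defined area of each cell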
bCat nuc transl – beta-catenin nuclear translocation modulation; HeLa beta-catenin nuclear translocation, immunofluorescence imaging; nuclear translocation activity, % at 5 µM; 190,000 compounds, 0.3% hits; AID 1665;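 active = nuclear translocation activity above 50% at 5 µM, with a well cell count of 50 or more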;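 note: per-cell ratio of nuclear to cytoplasmic median beta-catenin stain intensity; plate controls were DMSO negative control for no effect and GSK-3 inhibitor IX positive control for full effect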
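Signal – beta-catenin immunofluorescence imaging with DAPI · Test system – human HeLa cell line · Dosing – 5 µM primary single dose, 0.1% DMSO, 0.02–20 µM confirmation series · Measure – % activation, nuclear-to-cytoplasmic median beta-catenin signal ratio per cell · Incubation – 24 h compound exposure at 37°C, 5% CO2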
Dynein cargo inh – blocks dynein driven cargo transport along microtubules. 3617.4 mouse cells, GR-EGFP nuclear translocation imaging; test concentration mostly 20 µM; stimulated with dexamethasone, 1 µM; hits give low values. z-score, hits read low. AID 1381. 220,000 compounds, 0.47% hits;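 active = plate z-score of nuclear minus cytoplasmic receptor signal below a set negative limit, without overly bright fluorescence or cell loss, cut at about -3.5 in these data, passing the limit was not always enough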;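 note: z-score of nuclear minus cytoplasmic ring GR-EGFP intensity difference per well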
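Also added: dexamethasone, 1.0 µM final. Medium: tet-free, stripped-serum medium. Detection: fixed, Hoechst-stained cells imaged at 10x for EGFP. Read-out: nuclear-to-cytoplasmic GR-EGFP distribution per well. Times: induction 48 h, compound 1 h, agonist 30 min.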
Lmaj promast – inhibitors of Leishmania major promastigote growth | Leishmania major promastigotes, resazurin fluorescence viability | inhibition, % at 10 µM | 200,000 compounds, 9% hits; in the data active = inhibition above about 50%;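 note: promastigotes grown with compound for 44 hours at 28 °C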
CHOP inh – blocks CHOP induction under ER stress; CHO-K1 CHOP-promoter luciferase, tunicamycin-induced, 15-18 h; inhibition, % at 10 µM; 220,000 compounds, 3.8% hits; AID 2732;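 active = compounds that reduced the stress-induced luciferase reporter signal by more than about 70% of percent inhibition, limit read from the data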;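 note: 0% = tunicamycin plus vehicle and 100% = wells without tunicamycin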
Autophagy mod – autophagy modulation, high-content screen; 190,000 compounds, 0.98% hits; AID 463193; MEF GFP-LC3 puncta imaging; test concentration mostly 10 µM; calls only at 10 µM (by protocol);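 active = percentage of spot-positive cells more than 3 SD above its plate mean, without a fluorescence outlier flag or 80% toxicity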;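 note: spot-positive cell cutoff set from DMSO-treated cells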
* marks the source's active call; other numbers are inactive results.

Screening O=C(Cc1ccccc1)N/N=C/c1ccccc1OCc1ccc(Cl)cc1 returned MT stabilize HCS 2, Dynein cargo inh -0.084, Lmaj promast 2, CHOP inh 19 and Autophagy mod inactive.
For O=C1c2ccccc2C(=O)C1c1ccc2ccccc2n1 the results were MT stabilize HCS 5, bCat nuc transl 2, Dynein cargo inh 2.6, Lmaj promast 33, CHOP inh 92* and Autophagy mod inactive.
`O=C1CC[C@@H](CN(Cc2ccccn2)Cc2nc(Cc3cccc(C(F)(F)F)c3)no2)N1` gave MT stabilize HCS 3, bCat nuc transl 0, Dynein cargo inh 0.68, Lmaj promast -6, CHOP inh 1 and Autophagy mod inactive.
CCN(CC)Cc1ccccc1Sc1ccccc1 was read as MT stabilize HCS 3, bCat nuc transl -3, Dynein cargo inh -0.33, Lmaj promast 94*, CHOP inh 18 and Autophagy mod inactive.
For COC(=O)c1ccc(NC(=O)Nc2ccc(F)cc2)cc1 the results were MT stabilize HCS 2, bCat nuc transl -7, Dynein cargo inh -0.97, Lmaj promast -8, CHOP inh 39 and Autophagy mod inactive.
`Cc1cccc2nc(-c3ccco3)c(Nc3ccccc3)n12` gave MT stabilize HCS 2, Dynein cargo inh 1.6, Lmaj promast 22, CHOP inh 20 and Autophagy mod inactive.
CC(C)(C)NC(=O)NC(=O)COC(=O)c1ccc2c(c1)S(=O)(=O)N=C1CCCCCN12 was read as MT stabilize HCS 2, bCat nuc transl -2, Dynein cargo inh 0.83, Lmaj promast -2, CHOP inh -1 and Autophagy mod inactive.
O=C(N/N=C/c1ccccc1)c1sccc1OCc1ccc(F)cc1 was read as MT stabilize HCS 3, bCat nuc transl 1, Dynein cargo inh 0.17, Lmaj promast 92*, CHOP inh -19 and Autophagy mod inactive.
For CCc1nc(SCCO)c2oc3ccccc3c2n1 the results were MT stabilize HCS 2, bCat nuc transl -7, Dynein cargo inh -0.67, Lmaj promast 2, CHOP inh 17 and Autophagy mod inactive.
Screening Cc1nc(NC(=O)c2ccccc2)sc1Cc1ccc2c(c1)OCO2 returned MT stabilize HCS 11*, Dynein cargo inh -0.09, Lmaj promast 0, CHOP inh 15 and Autophagy mod inactive.
`CN(C)c1ccc(-c2nc3n(n2)C(c2cccnc2)C2=C(CC(C)(C)CC2=O)N3)cc1` (centres undefined) gave MT stabilize HCS 6, bCat nuc transl 1, Dynein cargo inh -1.1, Lmaj promast 92*, CHOP inh 14 and Autophagy mod inactive.
For CCCC(=O)Nc1cc(-c2nc3ncccc3o2)ccc1C the results were MT stabilize HCS 3, Dynein cargo inh 0.96, Lmaj promast 89*, CHOP inh -16 and Autophagy mod inactive.
`CCN(Cc1ccccc1)S(=O)(=O)c1ccc(C(=O)Nc2nnc(C3CC3)o2)cc1` gave MT stabilize HCS 3, bCat nuc transl -1, Dynein cargo inh 0.35, Lmaj promast 98* and Autophagy mod inactive.
`COc1ccc(Nc2nc(N)c([N+](=O)[O-])c(NCCO)n2)cc1` gave bCat nuc transl 7, Dynein cargo inh 0.32 and CHOP inh 1.
`CN(C)c1ccc(NC(=O)CSc2nc3ccccc3c(=O)n2C2CCCCC2)cc1` gave MT stabilize HCS 3, bCat nuc transl -3, Dynein cargo inh -1.1, Lmaj promast 37, CHOP inh 32 and Autophagy mod inactive.
Cn1c(=O)c2ncn(CC(=O)N=Nc3c(O)[nH]c4ccccc34)c2n(C)c1=O was read as MT stabilize HCS 4, bCat nuc transl 4, Dynein cargo inh 1.1, Lmaj promast -1, CHOP inh -20 and Autophagy mod inactive.
`CCCc1cc2c(=O)c(-c3ccc4c(c3)OCCO4)c(C)oc2cc1OS(C)(=O)=O` gave MT stabilize HCS 3, bCat nuc transl 0, Dynein cargo inh 0.23, Lmaj promast 99*, CHOP inh 0 and Autophagy mod inactive.
Screening CN1CCCC1CCNS(=O)(=O)c1ccc(Br)cc1 (centres undefined) returned MT stabilize HCS 4, bCat nuc transl -2, Dynein cargo inh -0.047, Lmaj promast 96*, CHOP inh 18 and Autophagy mod inactive.
CCC(=O)Nc1ccccc1-c1nnn(CC(=O)N2c3ccccc3CC2C)n1 (centres undefined) was read as MT stabilize HCS 1, bCat nuc transl -2, Dynein cargo inh 2.3, Lmaj promast 5, CHOP inh 76* and Autophagy mod inactive.
For CC(OCCN1CCCC1)(c1ccc(F)cc1)c1ccc(F)cc1 the results were MT stabilize HCS 5, bCat nuc transl -1, Dynein cargo inh 0.9, Lmaj promast 100*, CHOP inh 13 and Autophagy mod inactive.
For COc1ccccc1N1CCN(C(=O)c2cc(N3C(=O)C4C5CCC(C5)C4C3=O)ccc2Cl)CC1 (centres undefined) the results were MT stabilize HCS 2, bCat nuc transl -1, Dynein cargo inh -0.16, Lmaj promast 89*, CHOP inh 30 and Autophagy mod inactive.
`CCCNC(=O)CNC(=S)N(Cc1cc(OC)c(OC)c(OC)c1)C1CCCC1` gave MT stabilize HCS 2, bCat nuc transl -1, Dynein cargo inh 0.092, Lmaj promast 54*, CHOP inh 18 and Autophagy mod inactive.
For COc1ccccc1N(C)S(=O)(=O)c1ccc(C(=O)OCC(=O)NCc2cccs2)cc1 the results were bCat nuc transl 0, Dynein cargo inh 0.77 and CHOP inh 6.
`CCOC(=O)c1c(C)[nH]c(C(=O)CSc2nc(C)cc(C)n2)c1C` gave MT stabilize HCS 3, bCat nuc transl 3, Dynein cargo inh -0.64, Lmaj promast -2, CHOP inh 45 and Autophagy mod inactive.
O=C(N/N=C/c1ccc(N2CCOCC2)cc1)C1COc2ccccc2O1 (centres undefined) was read as MT stabilize HCS 2, bCat nuc transl 0, Dynein cargo inh 0.63, Lmaj promast 6, CHOP inh 3 and Autophagy mod inactive.
COc1cc([N+](=O)[O-])cc(/C=N/NC(=O)CSc2nnc(-c3ccccc3)n2C)c1O was read as bCat nuc transl 0, Dynein cargo inh -0.57 and CHOP inh 12.
Screening COc1cc(NC(=O)C2=C(N3CCOCC3)/C(=C\c3ccc(Cl)cc3Cl)CC2)cc(OC)c1OC returned MT stabilize HCS 3, Dynein cargo inh -0.057, Lmaj promast 97*, CHOP inh 21 and Autophagy mod inactive.
